In ChEMBL document CHEMBL4725355, “Design, Synthesis, and Preclinical Evaluation of 3-Methyl-6-(5-thiophenyl)-1,3-dihydro-imidazo[4,5-b]pyridin-2-ones as Selective GluN2B Negative Allosteric Modulators for the Treatment of Mood Disorders” (J Med Chem, 2020):

Legend:
[1] = Ex vivo receptor occupancy at GluN2B in Sprague-Dawley rat assessed as 3-[3H] 1-(azetidin-1-yl)-2-[6-(4-fluoro-3-methyl-phenyl)pyrrolo[3,2-b]pyridin-1-yl]-ethanone labelling at 3 mg/kg, po measured after 0.5 hrs by autoradiography; type: functional
Method in brief: (§1)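 Rats dosed orally at 3 mg/kg in 20% HP-β-CD; brains taken at 0.5, 2 and 6 h. Ex vivo autoradiography of brain slices with the ³H pyrrolo[3,2-b]pyridine GluN2B tracer. Labelling expressed relative to matching brain areas of vehicle-treated animals; n=2, ± SEM.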

[2] = Solubility of compound in 20% hydroxypropyl-beta-cyclodextrin at 0.1 mg/ml; type: physicochemical
Method in brief: (§2)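 Solubility of the compound assessed in dosing excipients, including 30% SBE-β-CD, 50% PEG-400 and 20% HP-β-CD. The aim was a solution usable for rat dosing; the 20% HP-β-CD formulation was checked for a 0.1 mg/mL solution to support a 0.5 mg/kg dose.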

[3] = Solubility of compound in 30% sulfobutylether-beta-cyclodextrin at 0.5 mg/ml; type: physicochemical; method in brief: as §2
[4] = Displacement of 3-[3H] 1-(azetidin-1-yl)-2-[6-(4-fluoro-3-methyl-phenyl)pyrrolo[3,2-b]pyridin-1-yl]ethanone from GluN1a/GluN2B receptor in rat cortex membranes measured after 2 hrs by liquid scintillation counting method; type: cell membranes
Method in brief: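 Rat adult cortex was homogenized in 50 mM Tris pH 7.4, and membranes were washed by centrifugation. Membranes were incubated with the [3H] pyrrolopyridine tracer and test compound for 2 h at room temperature with shaking. Non-specific binding was defined with 10 µM CP-101,606. Bound tracer was separated by filtration on PEI-soaked GF/B filters and counted by liquid scintillation. Ki was obtained from a competition fit using tracer Kd; three independent runs in duplicate.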

[5] = Cmax in Sprague-Dawley rat brain at 3 mg/kg, po after 6 hrs by LC-MS/MS analysis; type: ADME, organism-based; design: route oral, dose 3 mg/kg, time 6 hrs
Method in brief: (§3)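 Oral dose of 3 mg/kg in 20% HP-β-CD to rats. Brain concentration was measured alongside ex vivo GluN2B occupancy over a 6 h time course (0.5, 2 and 6 h), n=2.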

[6] = Negative allosteric modulation of human GluN1a/GluN2B receptor expressed in CHO cells assessed as inhibition of glutamate and glycine-induced calcium flux preincubated for 5 mins followed by glutamate and glycine addition and measured after 5 mins by calcium 5 dye based FLIPR assay; type: cell-based
Method in brief: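 Tet-On CHO T-Rex cells expressing hGluN1a with GluN2A, 2B, 2C or 2D, plated at 20,000 cells/well and induced 24 h before the assay in the presence of ketamine. Cells loaded 1 h at room temperature with Calcium 5 dye, pH 7.4 HEPES buffer. Compound added 5 min, then glutamate (~EC80) plus 10 µM glycine for 5 min; FLIPR fluorescence normalized to control wells. Three independent runs in duplicate (two for some).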

[7] = AUC (infinity) in Sprague-Dawley rat at 0.1 mg/kg, iv or 0.5 mg/kg, po by LC-MS/MS analysis; type: ADME, organism-based; design: dose 0.5 mg/kg; conditions: in vivo
Method in brief: (§4)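 Rat PK with IV and PO dosing, n=3. The usual doses were 0.5 mg/kg IV and 2.5 mg/kg PO in 20% HP-β-CD. One compound was instead given at 0.1 mg/kg IV and 0.5 mg/kg PO.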

[8] = Metabolic stability in human liver microsomes assessed as extraction ratio at 1 uM after 5 to 60 mins in presence of NADPH by LC-MS/MS analysis; type: ADME, Microsome; conditions: time 5-60 min, read-out: ERH
Method in brief: (§5)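 Human and rat liver microsomes, run in duplicate; stability reported as microsomal extraction ratio.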

[9] = Solubility of compound in phosphate buffer at pH 7 measured after 3 days; type: physicochemical; conditions: time 3 day
Method in brief: (§6)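 Solubility in aqueous buffer at pH 2 and pH 7, and in simulated gastric and intestinal fluids.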

[10] = Clearance in Sprague-Dawley rat at 0.1 mg/kg, iv by LC-MS/MS analysis; type: ADME, organism-based; conditions: in vivo; method in brief: as §4
[11] = Oral bioavailability in Sprague-Dawley rat at 0.5 mg/kg by LC-MS/MS analysis; type: ADME, organism-based; conditions: in vivo
[12] = Tmax in Sprague-Dawley rat at 0.1 mg/kg, iv or 0.5 mg/kg, po by LC-MS/MS analysis; type: ADME, organism-based; conditions: in vivo
Method in brief: (§7)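 Rat PK with doses of 0.1 mg/kg i.v. and 0.5 mg/kg p.o., vehicle 20% HP-β-CD. n=3, values given as mean ± SD.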

[13] = Tmax in Sprague-Dawley rat brain at 3 mg/kg, po by LC-MS/MS analysis; type: ADME, organism-based
Method in brief: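 Rats dosed orally at 3 mg/kg in 20% HP-β-CD. Brain concentrations were measured over a 6 h time course (0.5, 2, 6 h) alongside ex vivo GluN2B occupancy, n=2.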

[14] = Volume of distribution at steady state in Sprague-Dawley rat at 0.1 mg/kg, iv or 0.5 mg/kg, po by LC-MS/MS analysis; type: ADME, organism-based; conditions: in vivo, read-out: Vdss; method in brief: as §7
[15] = biological target: Voltage-gated inwardly rectifying potassium channel KCNH2 (Homo sapiens, UniProt Q12809); test: Inhibition of human ERG expressed in CHO cells measured after 5 mins by Qpatch method; type: cell-based
Method in brief: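 CHO cells stably expressing hERG, whole-cell QPatch. Vehicle applied 5 min, then 0.3, 3.0, 10 and 30 µM in rising order, each concentration applied twice. Current measured after 5 min as the average of 3 voltage pulses; block taken relative to vehicle pretreatment, mean ± SEM.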

[16] = Half life in Sprague-Dawley rat at 0.1 mg/kg, iv or 0.5 mg/kg, po by LC-MS/MS analysis; type: ADME, organism-based; conditions: in vivo
Method in brief: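 Rat PK with 0.1 mg/kg i.v. and 0.5 mg/kg p.o. doses, n=3 ± SD.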

[17] = Cmax in Sprague-Dawley rat brain at 3 mg/kg, po after 2 hrs by LC-MS/MS analysis; type: ADME, organism-based; design: route oral, dose 3 mg/kg, time 2 hrs; method in brief: as §3
[18] = Cmax in Sprague-Dawley rat at 0.1 mg/kg, iv or 0.5 mg/kg, po by LC-MS/MS analysis; type: ADME, organism-based; design: dose 0.5 mg/kg; conditions: in vivo; method in brief: as §4
[19] = Solubility of compound in 100% polyethylene glycol 400 at 0.5 mg/ml; type: physicochemical
[20] = Ex vivo receptor occupancy at GluN2B in Sprague-Dawley rat assessed as 3-[3H] 1-(azetidin-1-yl)-2-[6-(4-fluoro-3-methyl-phenyl)pyrrolo[3,2-b]pyridin-1-yl]-ethanone labelling at 3 mg/kg, po measured after 2 hrs by autoradiography; type: functional; method in brief: as §1
[21] = Ex vivo receptor occupancy at GluN2B in Sprague-Dawley rat assessed as 3-[3H] 1-(azetidin-1-yl)-2-[6-(4-fluoro-3-methyl-phenyl)pyrrolo[3,2-b]pyridin-1-yl]-ethanone labelling at 3 mg/kg, po measured after 6 hrs by autoradiography; type: functional; method in brief: as §1
[22] = Metabolic stability in rat liver microsomes assessed as extraction ratio at 1 uM after 5 to 60 mins in presence of NADPH by LC-MS/MS analysis; type: ADME, Microsome; conditions: time 5-60 min, read-out: ERH; method in brief: as §5
[23] = Solubility of compound in phosphate buffer at pH 2 measured after 3 days; type: physicochemical; conditions: time 3 day; method in brief: as §6
[24] = Efflux ratio of apparent permeability across basolateral to apical side over apical to basolateral side in MDCK-MDR1 cells at 5 uM measured after 60 mins by LC-MS/MS analysis; type: ADME, cell-based, Canis lupus familiaris; conditions: dog
Method in brief: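 MDCK-MDR1 cells, passages 6-30, seeded at 3.4×10^5 cells/cm² and cultured 3 days. Test compound at 5 µM final (1% DMSO) in HBSS, pH 7.4, applied to the donor side. A→B and B→A runs at 37 °C for 60 min, in duplicate, quantified by LC/MS/MS. Efflux ratio taken as B-A/A-B; monolayer integrity checked by lucifer yellow.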

[25] = Volume of distribution at steady state in Sprague-Dawley rat at 0.5 mg/kg, iv or 2.5 mg/kg, po using 30% SBE-beta-CD formulation by LC-MS/MS analysis; type: ADME, organism-based; conditions: in vivo, read-out: Vdss
Method in brief: (§8)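 Rat PK at 0.5 mg/kg i.v. and 2.5 mg/kg p.o., vehicle 30% SBE-β-CD. n=3, values given as mean ± SD.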

[26] = Cmax in Sprague-Dawley rat at 0.5 mg/kg, iv or 2.5 mg/kg, po using 30% SBE-beta-CD formulation by LC-MS/MS analysis; type: ADME, organism-based; design: dose 2.5 mg/kg; conditions: in vivo
Method in brief: (§9)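 Rat IV/PO PK at 0.5 mg/kg IV and 2.5 mg/kg PO, dosed in 30% SBE-β-CD, n=3.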

[27] = Clearance in Sprague-Dawley rat at 0.5 mg/kg, iv using 30% SBE-beta-CD formulation by LC-MS/MS analysis; type: ADME, organism-based; conditions: in vivo; method in brief: as §9
[28] = AUC (infinity) in Sprague-Dawley rat at 0.5 mg/kg, iv or 2.5 mg/kg, po using 30% SBE-beta-CD formulation by LC-MS/MS analysis; type: ADME, organism-based; design: dose 2.5 mg/kg; conditions: in vivo; method in brief: as §9
[29] = Tmax in Sprague-Dawley rat at 0.5 mg/kg, iv or 2.5 mg/kg, po using 30% SBE-beta-CD formulation by LC-MS/MS analysis; type: ADME, organism-based; conditions: in vivo; method in brief: as §8
[30] = Oral bioavailability in Sprague-Dawley rat at 2.5 mg/kg using 30% SBE-beta-CD formulation by LC-MS/MS analysis; type: ADME, organism-based; conditions: in vivo
Method in brief: (§10)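 Rats dosed 0.5 mg/kg i.v. and 2.5 mg/kg p.o., n=3 ± SD. Default vehicle is 20% HP-β-CD; one PK set used 1:1 PEG400/water and another 30% SBE-β-CD.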

[31] = Half life in Sprague-Dawley rat at 0.5 mg/kg, iv or 2.5 mg/kg, po using 30% SBE-beta-CD formulation by LC-MS/MS analysis; type: ADME, organism-based; conditions: in vivo; method in brief: as §10

Sequence of Voltage-gated inwardly rectifying potassium channel KCNH2 (Q12809 whole entry): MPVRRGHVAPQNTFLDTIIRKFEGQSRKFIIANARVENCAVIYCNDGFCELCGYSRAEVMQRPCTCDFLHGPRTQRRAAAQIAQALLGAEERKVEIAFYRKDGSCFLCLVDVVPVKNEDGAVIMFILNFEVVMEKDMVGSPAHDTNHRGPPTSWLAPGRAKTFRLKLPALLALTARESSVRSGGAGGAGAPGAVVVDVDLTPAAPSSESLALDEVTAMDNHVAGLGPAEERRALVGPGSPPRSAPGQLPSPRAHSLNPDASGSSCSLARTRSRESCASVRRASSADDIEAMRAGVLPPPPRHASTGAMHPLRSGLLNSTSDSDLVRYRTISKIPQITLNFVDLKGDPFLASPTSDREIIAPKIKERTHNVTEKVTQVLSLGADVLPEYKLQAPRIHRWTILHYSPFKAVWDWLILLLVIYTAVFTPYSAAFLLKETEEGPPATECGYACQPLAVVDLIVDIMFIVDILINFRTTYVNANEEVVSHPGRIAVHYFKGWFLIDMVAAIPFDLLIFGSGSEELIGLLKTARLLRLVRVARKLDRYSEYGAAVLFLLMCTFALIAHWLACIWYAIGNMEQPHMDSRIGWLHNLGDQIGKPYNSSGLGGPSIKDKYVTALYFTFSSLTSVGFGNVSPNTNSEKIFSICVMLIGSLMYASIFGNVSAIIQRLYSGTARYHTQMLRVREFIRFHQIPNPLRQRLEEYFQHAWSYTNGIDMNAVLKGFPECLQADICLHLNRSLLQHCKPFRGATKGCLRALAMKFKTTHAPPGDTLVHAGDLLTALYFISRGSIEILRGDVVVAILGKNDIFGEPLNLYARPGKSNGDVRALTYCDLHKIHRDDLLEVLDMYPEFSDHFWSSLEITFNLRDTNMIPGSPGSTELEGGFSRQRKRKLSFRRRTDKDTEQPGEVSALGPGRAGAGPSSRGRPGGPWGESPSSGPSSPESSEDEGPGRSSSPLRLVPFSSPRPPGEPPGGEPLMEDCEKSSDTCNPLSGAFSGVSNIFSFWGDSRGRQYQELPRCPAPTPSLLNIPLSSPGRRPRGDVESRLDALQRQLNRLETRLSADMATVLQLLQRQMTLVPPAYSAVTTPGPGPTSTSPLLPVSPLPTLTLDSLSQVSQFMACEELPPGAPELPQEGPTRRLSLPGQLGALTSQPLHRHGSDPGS

| Compound | Occ [1] | Ki [4] | IC50 [6] | hepatic extraction ratio at 1 µM [8] | solubility at 72 h [9] | Tmax [13] | IC50 [15] | Cmax [17] | Occ [20] | Occ [21] | hepatic extraction ratio at 1 µM [22] | solubility at 72 h [23] | efflux ratio at 1 h, 5 µM [24] | other results |
| --- | --- | --- | --- | --- | --- | --- | --- | --- | --- | --- | --- | --- | --- | --- |
| CN(C)C(=O)Cn1c(=O)n(C)c2ncc(-c3ccc(C(F)(F)F)s3)cc21 | 79% | 12 nM | 29 nM | < 0.3 | < 4 µM | 2 h | > 10000 nM | 1260 ng/g | 80% | 77% | < 0.17 | < 4 µM | 1.4 | solubility [2]: Soluble; solubility [3]: Insoluble; Cmax [5]: 598 ng/g; AUC(0-inf) [7]: 912 ng·h/mL; clearance [10]: 14 mL/min/kg; bioavailability [11]: 121%; Tmax [12]: 1 h; Vd [14]: 1.2 L/kg; half-life [16]: 1.3 h; Cmax [18]: 188 ng/mL; solubility [19]: Insoluble |
| Cn1c(=O)n(CC(=O)N2CC(F)C2)c2cc(-c3ccc(C(F)(F)F)s3)cnc21 | 74% | 21 nM | 71 nM | < 0.3 | < 4 µM | 2 h | > 10000 nM | 728 ng/g | 71% | 24% | 0.17 | < 4 µM | 3.7 | Vd [25]: 0.9 L/kg; Cmax [26]: 1000 ng/mL; clearance [27]: 20 mL/min/kg; AUC(0-inf) [28]: 3610 ng·h/mL; Tmax [29]: 1 h; bioavailability [30]: 109%; half-life [31]: 0.9 h |
